Experimental data reported in ChEMBL document CHEMBL1944602, “Synthesis and biological characterisation of sirtuin inhibitors based on the tenovins” (Bioorg Med Chem, 2012).
Active and inactive are the calls of the source. The calls are words filed in the database; no cut-off is given here.

Legend:
[1] = Cytotoxicity against human H1299 cells at 30 uM; assay type: cell-based; conditions: nci-h1299, 30 µM
[2] = target: T1, NAD-dependent protein deacetylase sirtuin-1 (Homo sapiens) (UniProt Q96EB6); test: Inhibition of SirT1 assessed as increase in p53 expression in human MCF7 cells at 10 uM after 6 hrs by Western blotting; assay type: cell-based
T1 sequence (whole entry): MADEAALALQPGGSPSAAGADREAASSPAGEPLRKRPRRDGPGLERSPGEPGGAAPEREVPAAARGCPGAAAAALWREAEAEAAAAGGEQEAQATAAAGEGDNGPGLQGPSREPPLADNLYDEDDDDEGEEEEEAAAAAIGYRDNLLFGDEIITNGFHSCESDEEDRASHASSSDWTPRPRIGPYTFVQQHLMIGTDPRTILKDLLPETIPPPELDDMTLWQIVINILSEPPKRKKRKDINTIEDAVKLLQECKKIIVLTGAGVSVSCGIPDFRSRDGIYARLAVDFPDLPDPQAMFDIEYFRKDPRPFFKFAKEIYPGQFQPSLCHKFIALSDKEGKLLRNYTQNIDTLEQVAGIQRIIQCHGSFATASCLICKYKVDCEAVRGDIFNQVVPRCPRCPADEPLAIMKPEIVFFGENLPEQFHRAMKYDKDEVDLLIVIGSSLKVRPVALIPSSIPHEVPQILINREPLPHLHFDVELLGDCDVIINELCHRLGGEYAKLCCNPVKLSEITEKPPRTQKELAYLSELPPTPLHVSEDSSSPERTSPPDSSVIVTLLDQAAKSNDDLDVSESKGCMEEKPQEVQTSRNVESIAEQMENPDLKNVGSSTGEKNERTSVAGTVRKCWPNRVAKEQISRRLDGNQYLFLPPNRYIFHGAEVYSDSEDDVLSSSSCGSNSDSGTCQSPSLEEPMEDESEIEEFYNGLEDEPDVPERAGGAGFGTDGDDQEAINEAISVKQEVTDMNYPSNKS
Summary of the method: (§1)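 MCF-7 cells grown in DMEM with 10% FCS and gentamycin, seeded at 2 × 10⁵ per well on collagen-coated plates and incubated 42 h at 37 °C in 5% CO2. Compound in DMSO was added for 6 h. Lysis in LDS buffer, protein equalised by BCA, 4–12% bis-tris SDS-PAGE, PVDF blot. Total p53 detected with DO.1, PCNA as loading control, ECL detection. Scored semi-quantitatively against untreated level.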

[3] = Solubility of the compound in water by UV spectrophotometry; assay type: physicochemical
Summary of the method: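 Extinction coefficient from absorbance at 273 nm of a 7-point 2-fold dilution series in acetonitrile; DMSO used first where needed. Coefficient taken from the slope of absorbance against molar concentration. Used to find the actual concentration of a nominal 100 µM aqueous solution made from 40 mM DMSO stock.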

[4] = target: T1, NAD-dependent protein deacetylase sirtuin-1 (Homo sapiens); test: Inhibition of SirT1 in human ARN8 cells assessed as p53 activation at 10 uM by beta-galactosidase reporter gene assay; assay type: cell-based
Summary of the method: (§2)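 p53-dependent transcription measured with a beta-galactosidase reporter in ARN8 cells, run in triplicate. Read-out is the ratio of signal in treated cells to DMSO-control cells, given to 2 significant figures; a positive or negative activity call is also recorded.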

[5] = target: T1, NAD-dependent protein deacetylase sirtuin-1 (Homo sapiens); test: Inhibition of SirT1 assessed as increase in p53 expression in human MCF7 cells at 5 uM after 6 hrs by Western blotting; assay type: cell-based; summary of the method: as §1
[6] = target: T1, NAD-dependent protein deacetylase sirtuin-1 (Homo sapiens); test: Inhibition of recombinant human SitT1 at 60 uM by Fluor de Lys fluorescence assay
Summary of the method: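 Human recombinant SirT1 deacetylation measured with the Fluor de Lys fluorescence kit at a fixed 60 µM inhibitor. Tested on two separate occasions; percent inhibition reported as a mean weighted to the standard error.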

[7] = Drug metabolism in human H1299 cells after 16 hrs by mass spectrophotometry; assay type: ADME, cell-based; conditions: nci-h1299, 16 h
[8] = target: T1, NAD-dependent protein deacetylase sirtuin-1 (Homo sapiens); test: Inhibition of SirT1 assessed as increase in p53 expression in human MCF7 cells at 2 uM after 6 hrs by Western blotting; assay type: cell-based; summary of the method: as §1
[9] = target: T1, NAD-dependent protein deacetylase sirtuin-1 (Homo sapiens); test: Inhibition of SirT1 in human ARN8 cells assessed as p53 activation at 5 uM by beta-galactosidase reporter gene assay; assay type: cell-based; summary of the method: as §2
[10] = target: T2, NAD-dependent protein deacetylase sirtuin-1 (Homo sapiens, UniProt Q96EB6); test: Inhibition of recombinant human SitT1 by Fluor de Lys fluorescence assay
T2 sequence (Q96EB6 whole entry): T1 sequence (whole entry)

[11] = target: T3, NAD-dependent protein deacetylase sirtuin-2 (Homo sapiens, UniProt Q8IXJ6); test: Inhibition of recombinant human SitT2 by Fluor de Lys fluorescence assay
T3 sequence (Q8IXJ6 whole entry): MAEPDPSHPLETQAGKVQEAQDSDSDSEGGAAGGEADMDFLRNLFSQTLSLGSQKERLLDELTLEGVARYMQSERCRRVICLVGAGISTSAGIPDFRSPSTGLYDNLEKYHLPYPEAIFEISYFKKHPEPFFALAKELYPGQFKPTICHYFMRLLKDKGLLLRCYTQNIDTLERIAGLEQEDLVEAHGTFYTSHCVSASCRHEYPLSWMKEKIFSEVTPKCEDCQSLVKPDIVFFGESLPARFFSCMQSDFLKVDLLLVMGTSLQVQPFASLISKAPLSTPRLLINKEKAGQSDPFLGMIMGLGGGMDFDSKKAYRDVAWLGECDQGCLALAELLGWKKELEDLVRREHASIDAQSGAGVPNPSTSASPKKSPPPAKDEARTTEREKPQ

[12] = target: T1, NAD-dependent protein deacetylase sirtuin-1 (Homo sapiens); test: Inhibition of SirT1 in human ARN8 cells assessed as p53 activation at 5 uM by beta-galactosidase reporter gene assay relative to control; assay type: cell-based; summary of the method: as §2
[13] = target: T1, NAD-dependent protein deacetylase sirtuin-1 (Homo sapiens); test: Inhibition of SirT1 in human ARN8 cells assessed as p53 activation at 20 uM by beta-galactosidase reporter gene assay relative to control; assay type: cell-based; summary of the method: as §2
[14] = target: T1, NAD-dependent protein deacetylase sirtuin-1 (Homo sapiens); test: Inhibition of SirT1 in human ARN8 cells assessed as p53 activation at 10 uM by beta-galactosidase reporter gene assay relative to control; assay type: cell-based; summary of the method: as §2
[15] = Cytotoxicity against human H1299 cells at 20 uM; assay type: cell-based; conditions: nci-h1299, 20 µM
[16] = Cytotoxicity against human ARN8 cells at 20 uM; assay type: cell-based; conditions: arn8, 20 µM

| Compound | Activity [1] | inhibition [2] | solubility [3] | inhibition [4] | inhibition [5] | inhibition [6] | Drug metabolism [7] | inhibition [8] | inhibition [9] | IC50 [10] | IC50 [11] | fold change (FC) [12] | fold change (FC) [13] | fold change (FC) [14] | Activity [15] | Activity [16] |
| --- | --- | --- | --- | --- | --- | --- | --- | --- | --- | --- | --- | --- | --- | --- | --- | --- |
| CN(C)CCCCC(=O)Nc1ccc(NC(=S)NC(=O)c2ccc(C(C)(C)C)cc2)cc1.Cl | Toxic | Active | 0.74 µg/mL | Active | Active | 73.9% | Active | Active | Active | – | – | – | – | – | – | – |
| CN(C)CCCC(=O)Nc1ccc(NC(=S)NC(=O)c2ccc(C(C)(C)C)cc2)cc1.Cl | – | Active | 0.57 µg/mL | – | Active | 85.2% | – | inactive | – | 35.8 µM | 12.8 µM | – | – | – | – | – |
| CCCCc1ccc(C(=O)NC(=S)Nc2ccc(NC(=O)CCCCN(C)C)cc2)cc1.Cl | Toxic | – | – | inactive | – | 56.3% | – | – | inactive | 46.3 µM | 8.6 µM | 0.91 | 0.28 | 0.93 | Toxic | Toxic |
| CN(C)CCOCCOCCOCCOCCOCC(=O)Nc1ccc(NC(=S)NC(=O)c2ccc(C(C)(C)C)cc2)cc1.Cl | – | inactive | > 1.34 µg/mL | – | inactive | 29.6% | – | inactive | – | > 60 µM | > 90 µM | – | – | – | – | – |
